Assay results taken from ChEMBL document CHEMBL1145899, “Estrogenic potential of 2-alkyl-4-(thio)chromenone 6-O-sulfamates: potent inhibitors of human steroid sulfatase” (J Med Chem, 2003).

Tests used:
MCF7 [1] = test: Stimulation of MCF-7 cell proliferation at 10 nM; type: functional, Homo sapiens
Summary of the method: (§1)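 MCF-7 cells hormone-depleted 10 days, then seeded at 20 000 cells/cm² in phenol red-free RPMI with 2.5% charcoal-stripped FCS and held 5 days. Compound (ethanol/DMSO, ≤0.1% solvent) added day 5, refreshed day 8; sulforhodamine counts days 5 and 10; triplicate wells. % stimulation = (growth vs solvent controls ×100) − 100.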

MCF7 [2] = test: Stimulation of MCF-7 cell proliferation at 1000 nM; type: functional, Homo sapiens; summary of the method: as §1
[3] = biological target: T1, Estrogen receptor (Homo sapiens) (UniProt P03372); test: Affinity of sulfamate compound for human estrogen receptor alpha
T1 sequence (whole entry): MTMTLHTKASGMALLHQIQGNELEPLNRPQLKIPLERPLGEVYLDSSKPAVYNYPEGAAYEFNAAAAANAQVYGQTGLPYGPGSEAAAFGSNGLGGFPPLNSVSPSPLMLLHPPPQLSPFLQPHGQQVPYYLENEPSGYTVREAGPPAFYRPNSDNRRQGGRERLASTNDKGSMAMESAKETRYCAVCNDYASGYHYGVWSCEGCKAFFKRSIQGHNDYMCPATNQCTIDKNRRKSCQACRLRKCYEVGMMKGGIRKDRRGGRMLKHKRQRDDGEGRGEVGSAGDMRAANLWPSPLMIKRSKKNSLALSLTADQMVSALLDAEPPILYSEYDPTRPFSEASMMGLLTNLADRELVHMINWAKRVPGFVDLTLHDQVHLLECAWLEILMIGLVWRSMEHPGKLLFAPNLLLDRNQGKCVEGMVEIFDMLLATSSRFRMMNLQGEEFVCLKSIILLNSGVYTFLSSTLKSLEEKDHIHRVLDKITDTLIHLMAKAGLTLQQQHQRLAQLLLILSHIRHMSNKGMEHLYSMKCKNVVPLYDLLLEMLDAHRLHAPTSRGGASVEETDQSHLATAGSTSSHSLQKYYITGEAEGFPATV
Summary of the method: (§2)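 Fluorescence polarization competition with purified human ER; ER-α final 13 nM or ER-β final 10 nM, fluorescein-estradiol tracer 1 nM final. Compounds from DMSO or ethanol stocks, 0.5% (v/v) final solvent; room temperature 2–2.5 h; triplicate wells. Four-parameter logistic fit; ED50 = concentration giving polarization midway between +tracer/+ER and +tracer/−ER controls. Tested up to solubility limit.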

[4] = biological target: Estrogen receptor beta (Homo sapiens) (UniProt Q92731); test: Affinity of sulfamate compound for human estrogen receptor beta; summary of the method: as §2
Estrogen receptor beta (Homo sapiens), sequence (Q92731 whole entry): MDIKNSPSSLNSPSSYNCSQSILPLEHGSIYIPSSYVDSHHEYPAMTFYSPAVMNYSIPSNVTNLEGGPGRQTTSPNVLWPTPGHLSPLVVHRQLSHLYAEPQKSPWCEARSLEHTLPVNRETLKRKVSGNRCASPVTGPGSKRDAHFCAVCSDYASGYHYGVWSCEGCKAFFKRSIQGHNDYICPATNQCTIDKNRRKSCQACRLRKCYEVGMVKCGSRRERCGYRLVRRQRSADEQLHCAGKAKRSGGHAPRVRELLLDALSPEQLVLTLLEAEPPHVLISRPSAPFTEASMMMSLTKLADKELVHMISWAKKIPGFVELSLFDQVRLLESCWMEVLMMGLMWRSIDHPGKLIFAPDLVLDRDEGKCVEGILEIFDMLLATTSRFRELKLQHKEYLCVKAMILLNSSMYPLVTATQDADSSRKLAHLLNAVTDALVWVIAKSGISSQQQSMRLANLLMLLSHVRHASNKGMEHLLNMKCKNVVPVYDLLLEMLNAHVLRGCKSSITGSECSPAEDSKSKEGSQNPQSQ

MCF7 [5] = test: Stimulation of MCF-7 cell proliferation at 100 nM; type: functional, Homo sapiens; summary of the method: as §1
[6] = biological target: Estrogen receptor beta (Homo sapiens) (UniProt Q92731)
[7] = biological target: T1, Estrogen receptor (Homo sapiens)
Steryl-sulfatase = biological target: T2, Steryl-sulfatase (Homo sapiens, UniProt P08842); test: Inhibition of steroid sulfatase
T2 sequence (P08842 whole entry): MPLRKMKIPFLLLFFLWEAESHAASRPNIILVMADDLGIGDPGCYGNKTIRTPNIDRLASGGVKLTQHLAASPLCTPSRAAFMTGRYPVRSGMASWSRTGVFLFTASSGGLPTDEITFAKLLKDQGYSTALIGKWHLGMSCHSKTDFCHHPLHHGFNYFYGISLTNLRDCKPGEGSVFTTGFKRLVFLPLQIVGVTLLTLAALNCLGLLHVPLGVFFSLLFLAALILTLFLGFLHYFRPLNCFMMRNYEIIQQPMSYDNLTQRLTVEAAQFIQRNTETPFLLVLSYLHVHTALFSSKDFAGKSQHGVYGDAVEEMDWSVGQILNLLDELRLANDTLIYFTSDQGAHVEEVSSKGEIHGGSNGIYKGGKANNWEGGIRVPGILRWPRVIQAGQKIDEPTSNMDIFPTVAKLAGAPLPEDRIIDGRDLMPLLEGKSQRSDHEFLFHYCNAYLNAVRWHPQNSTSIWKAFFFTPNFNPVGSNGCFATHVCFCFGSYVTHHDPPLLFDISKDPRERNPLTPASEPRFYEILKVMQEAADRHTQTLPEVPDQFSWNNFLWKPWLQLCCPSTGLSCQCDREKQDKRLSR
Summary of the method: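 Purified recombinant human STS; fluorimetric assay with 4-methylumbelliferone sulfate as substrate. IC50 by nonlinear regression; mean of triplicate determinations.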

C[C@]12CC[C@@H]3c4ccc(OS(N)(=O)=O)cc4CCC3[C@@H]1CCC2=O (single isomer, unassigned) [EMATE] showed a Stimulation (MCF7 [1]) of 97%, a Stimulation (MCF7 [2]) of 123% and an ED50 [3] of 2.6 µM. It also gave an ED50 [4] of 3.7 µM and a Stimulation (MCF7 [5]) of 112%.

Work on O=C1CC(C23CC4CC(CC(C4)C2)C3)Oc2ccc(O)cc21 (stereo unspecified) yielded an ED50 [6] of 0.035 µM and an ED50 [7] of 0.1 µM.

For CC1(C)C(c2cc(=O)c3cc(OS(N)(=O)=O)ccc3o2)C1(C)C, the Stimulation (MCF7 [1]) was 52%, the Stimulation (MCF7 [2]) was 120% and the ED50 [6] was 47 µM. The ED50 [7] was 30 µM and the Stimulation (MCF7 [5]) was 85%.

With NS(=O)(=O)Oc1ccc2oc(CCc3ccccc3)cc(=O)c2c1 the Stimulation (MCF7 [1]) was 16%, the Stimulation (MCF7 [2]) was 45% and the ED50 [3] was > 100 µM. For the same compound, the ED50 [4] was > 100 µM and the Stimulation (MCF7 [5]) was 33%.

C[C@]12CC[C@@H]3c4ccc(O)cc4CC[C@H]3[C@@H]1CC[C@@H]2O [ESTRADIOL] gave a Stimulation (MCF7 [1]) of 400% and an ED50 [6] of 0.011 µM.

For NS(=O)(=O)Oc1ccc2oc(C3CCCCCCCCCCC3)cc(=O)c2c1, the Stimulation (MCF7 [1]) was 48%, the Stimulation (MCF7 [2]) was 118% and the ED50 [6] was > 30 µM. The ED50 [7] was > 10 µM and the Stimulation (MCF7 [5]) was 72%.

CC1(C)C(c2cc(=O)c3cc(O)ccc3o2)C1(C)C was tested, and the ED50 [6] was 2.6 µM and the ED50 [7] was 0.9 µM.

With CCCCCCCCCc1cc(=O)c2cc(O)ccc2o1 the ED50 [6] was > 100 µM and the ED50 [7] was > 100 µM.

Compound O=c1cc(C23CC4CC(CC(C4)C2)C3)oc2ccc(O)cc12 has an ED50 [6] of 1.4 µM and an ED50 [7] of 1.5 µM.

For CCCCCC12CCC(CC1)C(c1cc(=O)c3cc(O)ccc3o1)C2 (stereo unspecified), the ED50 [6] was > 100 µM and the ED50 [7] was > 100 µM.

In the case of CC(C)(C)c1cc(=O)c2cc(O)ccc2o1, the ED50 [6] is reported as 69 µM and the ED50 [7] is reported as 64 µM.

In the case of CCCCCCCCCc1cc(=O)c2cc(OS(N)(=O)=O)ccc2o1, the Stimulation (MCF7 [1]) is reported as 0%, the Stimulation (MCF7 [2]) is reported as 0% and the ED50 [6] is reported as > 100 µM. For the same compound, the ED50 [7] was > 50 µM and the Stimulation (MCF7 [5]) was 0%.

In the case of NS(=O)(=O)Oc1ccc2oc(C34CC5CC(CC(C5)C3)C4)cc(=O)c2c1, the Stimulation (MCF7 [1]) is reported as 71%, the Stimulation (MCF7 [2]) is reported as 116% and the IC50 (Steryl-sulfatase) is reported as 0.0056 µM. For the same compound, the ED50 [6] was > 30 µM, the ED50 [7] was > 30 µM and the Stimulation (MCF7 [5]) was 88%.

CC(C)(C)c1cc(=O)c2cc(OS(N)(=O)=O)ccc2o1 was tested, and the Stimulation (MCF7 [1]) was 12%, the Stimulation (MCF7 [2]) was 100% and the ED50 [6] was > 100 µM. The ED50 [7] was > 100 µM and the Stimulation (MCF7 [5]) was 45%.

For CCCCCCCCC(C)(C)c1cc(=O)c2cc(OS(N)(=O)=O)ccc2o1, the Stimulation (MCF7 [1]) was 0%, the Stimulation (MCF7 [2]) was 0% and the ED50 [6] was > 100 µM. For the same compound, the ED50 [7] was > 30 µM and the Stimulation (MCF7 [5]) was 0%.

Work on NS(=O)(=O)Oc1ccc2c(c1)C(=O)CC(C13CC4CC(CC(C4)C1)C3)O2 (stereo unspecified) yielded a Stimulation (MCF7 [1]) of 79%, a Stimulation (MCF7 [2]) of 130% and an ED50 [6] of 14 µM. The ED50 [7] was 13 µM and the Stimulation (MCF7 [5]) was 90%.

With CCCCCCCCC(C)(C)c1cc(=O)c2cc(O)ccc2o1 the ED50 [6] was > 100 µM and the ED50 [7] was > 100 µM.

Compound O=c1cc(C2CCCCCCCCCCC2)oc2ccc(O)cc12 has an ED50 [6] of 1.5 µM and an ED50 [7] of 0.8 µM.

For NS(=O)(=O)Oc1ccc2sc(C34CC5CC(CC(C5)C3)C4)cc(=O)c2c1, the Stimulation (MCF7 [1]) was 78%, the Stimulation (MCF7 [2]) was 120% and the ED50 [6] was 18 µM. It also gave an ED50 [7] of 4.8 µM and a Stimulation (MCF7 [5]) of 99%.

O=c1cc(C23CC4CC(CC(C4)C2)C3)sc2ccc(O)cc12 gave an ED50 [6] of 0.48 µM and an ED50 [7] of 0.21 µM.
